Measurements published in ChEMBL document CHEMBL1156154, “Heterocyclic fused pyridone carboxylic acid M(1) positive allosteric modulators” (Bioorg Med Chem Lett, 2010).
Activity calls are given as the source filed them. The calls are words filed in the database; no cut-off is given here.

Key:
Rattus norvegicus = assay: Plasma concentration in Sprague-Dawley rat at 10 mg/kg, po; assay type: ADME, organism-based; parameters: dose 10 mg/kg, route oral; conditions: in vivo
[1] = Plasma protein binding in human serum by equilibrium dialysis method
[2] = Plasma protein binding in rat serum by equilibrium dialysis method
[3] = Ratio of drug level in CSF to fraction unbound in plasma in rat; assay type: ADME; conditions: in vivo
Method in brief: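 Sprague–Dawley rats dosed orally at 10 mg/kg in 0.5% methocel. CSF level divided by unbound plasma level. Unbound fraction comes from rat plasma protein binding by equilibrium dialysis.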

[4] = Ratio of drug level in brain to plasma in Sprague-Dawley rat at 10 mg/kg, po; assay type: ADME, organism-based; parameters: dose 10 mg/kg, route oral
Cerebrospinal fluid = assay: Drug level in Sprague-Dawley rat CSF at 10 mg/kg, po; assay type: ADME, organism-based; parameters: dose 10 mg/kg, route oral; conditions: in vivo, read-out: Drug uptake
Brain = assay: Drug level in Sprague-Dawley rat brain at 10 mg/kg, po; assay type: ADME, organism-based; parameters: dose 10 mg/kg, route oral; conditions: in vivo, read-out: Drug uptake
[5] = target: T1, Muscarinic acetylcholine receptor M1 (Homo sapiens) (UniProt P11229); assay: Positive allosteric modulator activity at human muscarinic M1 receptor expressed in CHO cells assessed as effect on acetylcholine-induced intracellular calcium mobilization by FLIPR assay; assay type: functional, cell-based
T1 sequence (whole entry): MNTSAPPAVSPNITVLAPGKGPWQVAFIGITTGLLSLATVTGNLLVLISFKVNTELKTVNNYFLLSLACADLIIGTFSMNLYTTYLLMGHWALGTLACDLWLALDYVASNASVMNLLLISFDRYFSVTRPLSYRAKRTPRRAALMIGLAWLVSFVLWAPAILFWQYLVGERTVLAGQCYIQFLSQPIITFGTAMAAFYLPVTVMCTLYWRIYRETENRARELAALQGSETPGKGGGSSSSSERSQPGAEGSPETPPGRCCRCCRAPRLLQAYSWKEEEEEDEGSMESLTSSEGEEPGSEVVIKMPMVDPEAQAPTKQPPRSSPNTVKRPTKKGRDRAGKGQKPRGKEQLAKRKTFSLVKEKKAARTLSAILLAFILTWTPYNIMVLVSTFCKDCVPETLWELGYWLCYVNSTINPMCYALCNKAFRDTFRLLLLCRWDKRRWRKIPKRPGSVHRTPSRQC
Method in brief: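 CHO cells expressing human M1 were run with an EC20 concentration of acetylcholine. Calcium mobilization was read on a FLIPR384. Potency is reported as the inflection point. Percent max is the compound plus EC20 ACh response relative to the maximal acetylcholine effect.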

[6] = target: T2, Muscarinic acetylcholine receptor M2 (Homo sapiens) (UniProt P08172); assay: Positive allosteric modulator activity at human muscarinic acetylcholine M2 receptor expressed in CHO cells assessed as effect on acetylcholine-induced intracellular calcium mobilization by FLIPR assay; assay type: functional, cell-based
T2 sequence (whole entry): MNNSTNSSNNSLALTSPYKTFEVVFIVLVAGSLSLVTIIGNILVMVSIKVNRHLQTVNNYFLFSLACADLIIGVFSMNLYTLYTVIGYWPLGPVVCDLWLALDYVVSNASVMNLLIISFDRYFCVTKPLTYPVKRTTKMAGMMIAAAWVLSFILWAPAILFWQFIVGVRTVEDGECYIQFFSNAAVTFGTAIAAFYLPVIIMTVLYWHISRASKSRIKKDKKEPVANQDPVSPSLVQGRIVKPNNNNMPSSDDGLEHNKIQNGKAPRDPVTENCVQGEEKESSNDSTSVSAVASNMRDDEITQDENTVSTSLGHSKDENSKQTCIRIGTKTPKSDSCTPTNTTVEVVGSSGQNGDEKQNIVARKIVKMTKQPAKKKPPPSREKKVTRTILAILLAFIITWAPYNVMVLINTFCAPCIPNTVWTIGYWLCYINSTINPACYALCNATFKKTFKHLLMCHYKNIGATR

[7] = target: Muscarinic acetylcholine receptor M3 (Homo sapiens) (UniProt P20309); assay: Positive allosteric modulator activity at human muscarinic M3 receptor expressed in CHO cells assessed as effect on acetylcholine-induced intracellular calcium mobilization by FLIPR assay; assay type: functional, cell-based
[8] = target: T3, Muscarinic acetylcholine receptor M4 (Homo sapiens) (UniProt P08173); assay: Positive allosteric modulator activity at human muscarinic M4 receptor expressed in CHO cells assessed as effect on acetylcholine-induced intracellular calcium mobilization by FLIPR assay; assay type: functional, cell-based
T3 sequence (whole entry): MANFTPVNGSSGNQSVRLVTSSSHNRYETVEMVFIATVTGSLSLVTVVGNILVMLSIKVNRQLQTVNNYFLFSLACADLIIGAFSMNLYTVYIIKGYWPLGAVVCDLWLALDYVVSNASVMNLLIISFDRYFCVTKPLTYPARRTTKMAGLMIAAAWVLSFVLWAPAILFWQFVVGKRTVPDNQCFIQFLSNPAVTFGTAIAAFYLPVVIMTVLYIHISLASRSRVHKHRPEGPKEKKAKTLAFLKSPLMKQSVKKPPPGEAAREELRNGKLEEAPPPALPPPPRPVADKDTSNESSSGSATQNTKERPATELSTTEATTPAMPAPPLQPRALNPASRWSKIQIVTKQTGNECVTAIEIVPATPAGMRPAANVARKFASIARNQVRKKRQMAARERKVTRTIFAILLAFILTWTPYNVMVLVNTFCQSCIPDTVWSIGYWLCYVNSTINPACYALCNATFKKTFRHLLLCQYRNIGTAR

[9] = Bioavailability in rat at 10 mg/kg, po and 2 mg/kg, iv; assay type: ADME, organism-based; conditions: in vivo
Method in brief: (§1)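 Rat pharmacokinetics, oral dosing at 10 mpk and intravenous dosing at 2 mpk. Bioavailability, half-life and clearance derived from these profiles.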

[10] = Half life in rat at 10 mg/kg, po and 2 mg/kg, iv; assay type: ADME, organism-based; conditions: in vivo; method in brief: as §1
[11] = Clearance in rat at 10 mg/kg, po and 2 mg/kg, iv; assay type: ADME, organism-based; conditions: in vivo; method in brief: as §1
Mus musculus = species: Mus musculus; assay: Effect on behavioral activity in mouse contextual fear conditioning model assessed as episodic memory; assay type: functional, organism-based
[12] = Ratio of drug level in CSF to fraction unbound in plasma in CF-1 mouse; assay type: ADME; conditions: in vivo
Method in brief: (§2)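 CF-1 wild-type and P-gp knockout mice were dosed, and plasma and CSF were taken 30 min later. The CSF to unbound plasma ratio was then calculated.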

[13] = Ratio of drug level in CSF to fraction unbound in plasma in P-glycoprotein deficient mouse; assay type: ADME; conditions: in vivo; method in brief: as §2

Chain of Muscarinic acetylcholine receptor M3 (Homo sapiens) (P20309 whole entry, looked up): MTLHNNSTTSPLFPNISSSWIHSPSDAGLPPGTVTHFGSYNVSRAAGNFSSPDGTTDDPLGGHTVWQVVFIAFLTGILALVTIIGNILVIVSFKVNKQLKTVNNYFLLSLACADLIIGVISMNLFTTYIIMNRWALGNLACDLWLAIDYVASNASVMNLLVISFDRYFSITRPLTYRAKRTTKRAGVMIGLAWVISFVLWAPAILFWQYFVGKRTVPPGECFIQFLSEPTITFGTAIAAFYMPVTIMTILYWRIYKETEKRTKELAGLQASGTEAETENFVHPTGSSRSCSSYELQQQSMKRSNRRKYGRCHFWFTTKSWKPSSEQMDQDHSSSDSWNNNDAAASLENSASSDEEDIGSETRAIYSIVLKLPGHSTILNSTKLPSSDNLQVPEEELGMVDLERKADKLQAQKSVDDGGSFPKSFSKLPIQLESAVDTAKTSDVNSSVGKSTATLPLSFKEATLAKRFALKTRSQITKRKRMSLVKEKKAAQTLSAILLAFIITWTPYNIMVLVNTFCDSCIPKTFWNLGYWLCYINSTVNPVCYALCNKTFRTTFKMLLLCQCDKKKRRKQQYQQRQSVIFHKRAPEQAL

Row | concentration (Rattus norvegicus) [nM] | fraction unbound [1] | fraction unbound [2] | Ratio [3] | Kp [4] | concentration (Cerebrospinal fluid) [nM] | concentration (Brain) [nM] | IP [5] [µM] | Activity [6] | Activity [7] | Activity [8] | bioavailability [9] [%] | half-life [10] [h] | clearance [11] [mL/min/kg] | Ratio [12] | Ratio [13] | Compound | Activity (Mus musculus)
1 | 78500 | 0.125 | 0.011 | 0.03 | 0.15 | 24 | 1200 | 0.25 | inactive | inactive | inactive | – | – | – | – | – | Cc1ccn(-c2ccc(Cn3cc(C(=O)O)c(=O)c4ccncc43)cc2)n1 | –
2 | 4240 | 0.14 | 0.132 | 0.21 | 0.07 | 123 | 316 | 0.52 | inactive | inactive | inactive | 33 | 3.7 | 6.8 | 0.05 | 0.16 | O=C(O)c1cn(Cc2ccc(-n3cccn3)cc2)c2ccsc2c1=O | inactive
3 | 9420 | 0.279 | 0.094 | 0.05 | 0.02 | 42 | 159 | 0.34 | inactive | inactive | inactive | – | – | – | – | – | Cn1cc(-c2ccc(Cn3cc(C(=O)O)c(=O)c4sccc43)nc2)cn1 | –
